Active and inactive are the calls of the source. No cut-off for these calls is given here. Starred links: 1 amine or outer side, 2 acyl side, 3 side chain; linkers in the order of their positions; H or OH if unused. Positions of bridges follow the written chain, without caps; N, C: chain ends. Non-standard residues stand in square brackets, D forms with d. Residues, ends and D or L forms follow the SMILES beside them. *: point of attachment. hTyr(3S-OH,4S-OH,3'-OSO3H) = N[C@H](C(=O)O)[C@H](O)[C@@H](O)c1ccc(O)c(OS(=O)(=O)O)c1; Orn(4R-OH,5R-OH) = O=C([C@H](C[C@@H](O)[C@@H](O)N[*:3])N[*:1])[*:2]; Pro(3S-OH,4S-Me) = C[C@H]1CN[C@H](C(=O)O)[C@H]1O; X1 = CCCCCOc1ccc(-c2cc(-c3ccc(C(=O)*)cc3)no2)cc1; Gln(3R-OH) = NC(=O)C[C@@H](O)[C@H](N)C(=O)O; Hyp = O=C(O)[C@@H]1C[C@@H](O)CN1
Legend:
Assay type in all cases: functional, organism-based
Candida albicans [1] = test: Antifungal activity against Candida albicans TIMM 1623 infected ICR mouse assessed as delay in mortality of mouse at 0.01 mg/kg after 6 days; parameters: dose 0.01 mg/kg
Procedure, shortened: (§1)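 Male ICR mice, 4 weeks old and SPF, were made neutropenic with intraperitoneal cyclophosphamide. The schedule was 200 mg/kg on day −3 (day −4 for Cryptococcus) plus 100 mg/kg on day +1. Infection was by tail-vein injection of 0.2 ml suspension: C. albicans 3.0 × 10^4, C. neoformans 9.1 × 10^4, A. fumigatus conidia 8.4 × 10^4 CFU/mouse. Drugs were given subcutaneously once daily for 7 days from 2 h post-infection; controls received saline. Groups had 8–10 mice.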

Cryptococcus neoformans [2] = test: Antifungal activity against Cryptococcus neoformans ATCC 90112 infected ICR mouse assessed as delay in mortality of mouse at 0.1 mg/kg after 9 days; parameters: dose 0.1 mg/kg; procedure, shortened: as §1
Candida albicans [3] = test: Antifungal activity against Candida albicans TIMM 1623 infected ICR mouse assessed as delay in mortality of mouse at 0.1 mg/kg after 6 days; parameters: dose 0.1 mg/kg; procedure, shortened: as §1
Cryptococcus neoformans [4] = test: Antifungal activity against Cryptococcus neoformans ATCC 90112 infected ICR mouse assessed as delay in mortality of mouse at 0.3 mg/kg after 9 days; parameters: dose 0.3 mg/kg; procedure, shortened: as §1
Candida albicans [5] = test: Antifungal activity against Candida albicans TIMM 1623 infected ICR mouse assessed as delay in mortality of mouse at 0.2 mg/kg after 6 days; parameters: dose 0.2 mg/kg; procedure, shortened: as §1

## N=C(N)c1ccc(OCCCC2CCN(CCCOc3ccc(C(=N)N)cc3)CC2)cc1
Candida albicans [1]
  Activity: Active
Cryptococcus neoformans [2]
  Activity: Active

## C[C@@H]1[C@H](O)[C@@H](C)/C=C/C=C/C=C/C=C/C=C/C=C/C=C/[C@H](O[C@@H]2O[C@H](C)[C@@H](O)[C@H](N)[C@@H]2O)C[C@@H]2O[C@](O)(C[C@@H](O)C[C@@H](O)[C@H](O)CC[C@@H](O)C[C@@H](O)CC(=O)O[C@H]1C)C[C@H](O)[C@H]2C(=O)O [AMPHOTERICIN B]
Candida albicans [3]
  Activity: Active
Cryptococcus neoformans [4]
  Activity: Active

## CCCCCOc1ccc(-c2cc(-c3ccc(C(=O)N[C@H]4C[C@@H](O)[C@@H](O)NC(=O)[C@@H]5[C@@H](O)[C@@H](C)CN5C(=O)[C@H]([C@H](O)CC(N)=O)NC(=O)[C@H]([C@H](O)[C@@H](O)c5ccc(O)c(OS(=O)(=O)O)c5)NC(=O)[C@@H]5C[C@@H](O)CN5C(=O)[C@H]([C@@H](C)O)NC4=O)cc3)no2)cc1 [MICAFUNGIN] (X1-[Orn(4R-OH,5R-OH)]T[Hyp][hTyr(3S-OH,4S-OH,3'-OSO3H)][Gln(3R-OH)][Pro(3S-OH,4S-Me)]; lactam 1-C)
Candida albicans [5]
  Activity: Active

Source: ChEMBL document CHEMBL1255303, “In vitro and in vivo antifungal activities of T-2307, a novel arylamidine” (2008)
